This is an account of results in ChEMBL document CHEMBL2074042, “beta-lactam antibiotics as substrates for OCTN2, an organic cation/carnitine transporter” (J Biol Chem, 2000).

Holding throughout (type): functional, cell-based
Data set [1] concerns the target T1, Solute carrier family 15 member 2 (Rattus norvegicus) (UniProt Q63424).
T1 sequence (whole entry): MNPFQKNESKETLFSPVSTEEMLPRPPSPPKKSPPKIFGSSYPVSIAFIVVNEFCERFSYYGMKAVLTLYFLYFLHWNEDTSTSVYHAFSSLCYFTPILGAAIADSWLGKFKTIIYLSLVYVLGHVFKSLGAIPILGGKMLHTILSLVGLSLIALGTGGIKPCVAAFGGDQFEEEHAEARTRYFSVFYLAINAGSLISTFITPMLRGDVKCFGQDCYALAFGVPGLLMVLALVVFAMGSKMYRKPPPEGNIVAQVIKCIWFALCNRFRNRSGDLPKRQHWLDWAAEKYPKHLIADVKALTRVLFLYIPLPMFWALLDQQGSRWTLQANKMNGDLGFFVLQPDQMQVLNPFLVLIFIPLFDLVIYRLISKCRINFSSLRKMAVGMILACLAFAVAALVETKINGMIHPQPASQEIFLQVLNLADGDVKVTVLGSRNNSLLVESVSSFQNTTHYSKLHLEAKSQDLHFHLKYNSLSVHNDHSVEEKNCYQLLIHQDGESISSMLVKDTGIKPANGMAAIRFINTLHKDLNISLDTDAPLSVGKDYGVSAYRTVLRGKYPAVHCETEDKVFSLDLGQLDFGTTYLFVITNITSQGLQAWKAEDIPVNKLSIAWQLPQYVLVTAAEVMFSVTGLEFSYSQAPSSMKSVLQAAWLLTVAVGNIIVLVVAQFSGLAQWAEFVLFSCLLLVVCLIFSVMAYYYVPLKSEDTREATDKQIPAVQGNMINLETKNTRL
The data set can be described thus: TP_TRANSPORTER: inhibition of Gly-Sar uptake (Gly-Sar: 25 uM, Ceftazidime: 2500uM) in PEPT2-expressing HeLa cells. In outline:
(§1)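 HeLa cells were transfected with human PEPT1 or rat PEPT2 cDNA. [14C]glycylsarcosine uptake (50 μM for PEPT1, 25 μM for PEPT2) ran 5 min at room temperature, inward H+ gradient, 25 mM Mes/Tris pH 6.0 buffer, antibiotic 2.5 mM. Vector-cell uptake was subtracted and lysates were scintillation-counted. Mean ± S.E., three measurements.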

The target of data set [2] is T2, Solute carrier family 15 member 1 (Homo sapiens) (UniProt P46059).
T2 sequence (whole entry): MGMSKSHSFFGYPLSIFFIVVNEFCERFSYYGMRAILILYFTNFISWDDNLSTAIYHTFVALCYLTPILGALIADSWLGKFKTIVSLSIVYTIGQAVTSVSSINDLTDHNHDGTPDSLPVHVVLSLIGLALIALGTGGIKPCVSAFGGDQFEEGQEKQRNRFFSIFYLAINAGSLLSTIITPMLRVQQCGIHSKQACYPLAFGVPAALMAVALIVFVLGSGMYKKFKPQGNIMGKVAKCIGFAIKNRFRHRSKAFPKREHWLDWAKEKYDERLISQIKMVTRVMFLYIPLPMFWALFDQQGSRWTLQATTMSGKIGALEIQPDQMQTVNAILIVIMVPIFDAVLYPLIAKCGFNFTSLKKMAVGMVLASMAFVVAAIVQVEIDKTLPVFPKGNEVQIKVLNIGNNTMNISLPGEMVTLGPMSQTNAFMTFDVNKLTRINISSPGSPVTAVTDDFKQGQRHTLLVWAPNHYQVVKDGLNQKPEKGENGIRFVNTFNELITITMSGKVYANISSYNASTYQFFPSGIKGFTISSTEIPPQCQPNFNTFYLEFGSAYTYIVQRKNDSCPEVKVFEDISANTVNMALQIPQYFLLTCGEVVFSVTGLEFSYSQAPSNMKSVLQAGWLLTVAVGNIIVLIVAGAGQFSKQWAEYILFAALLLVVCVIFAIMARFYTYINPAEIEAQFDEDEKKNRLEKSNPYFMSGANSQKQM
The data set can be described thus: TP_TRANSPORTER: inhibition of Gly-Sar uptake (Gly-Sar: 50 uM, Ceftazidime: 2500uM) in PEPT1-expressing HeLa cells. The essentials:
as §1

The target in data set [3] is T3, Organic cation/carnitine transporter 2 (Homo sapiens, UniProt O76082).
T3 sequence (O76082 whole entry): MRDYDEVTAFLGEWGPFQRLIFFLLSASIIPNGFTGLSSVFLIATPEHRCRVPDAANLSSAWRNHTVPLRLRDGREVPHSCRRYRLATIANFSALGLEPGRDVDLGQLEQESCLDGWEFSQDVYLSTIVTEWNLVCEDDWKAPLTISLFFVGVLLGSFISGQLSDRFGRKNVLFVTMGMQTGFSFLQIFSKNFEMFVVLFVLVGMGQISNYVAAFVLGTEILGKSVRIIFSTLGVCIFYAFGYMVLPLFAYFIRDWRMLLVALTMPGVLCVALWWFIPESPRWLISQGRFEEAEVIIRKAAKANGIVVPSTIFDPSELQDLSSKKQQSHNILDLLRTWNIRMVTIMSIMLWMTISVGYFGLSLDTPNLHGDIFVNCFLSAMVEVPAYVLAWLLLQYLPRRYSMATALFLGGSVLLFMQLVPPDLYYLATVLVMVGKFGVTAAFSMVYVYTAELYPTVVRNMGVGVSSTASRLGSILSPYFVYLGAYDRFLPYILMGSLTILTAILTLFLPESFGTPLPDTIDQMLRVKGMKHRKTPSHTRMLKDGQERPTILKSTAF
As to the kind of experiment: (§2) TP_TRANSPORTER: inhibition of Carnitine uptake (Carnitine: 0.02 uM, Ceftazidime: 2500 uM) in OCTN2-expressing HeLa cells.

In data set [4] the target is T4, Organic cation/carnitine transporter 2 (Rattus norvegicus, UniProt O70594).
T4 sequence (O70594 whole entry): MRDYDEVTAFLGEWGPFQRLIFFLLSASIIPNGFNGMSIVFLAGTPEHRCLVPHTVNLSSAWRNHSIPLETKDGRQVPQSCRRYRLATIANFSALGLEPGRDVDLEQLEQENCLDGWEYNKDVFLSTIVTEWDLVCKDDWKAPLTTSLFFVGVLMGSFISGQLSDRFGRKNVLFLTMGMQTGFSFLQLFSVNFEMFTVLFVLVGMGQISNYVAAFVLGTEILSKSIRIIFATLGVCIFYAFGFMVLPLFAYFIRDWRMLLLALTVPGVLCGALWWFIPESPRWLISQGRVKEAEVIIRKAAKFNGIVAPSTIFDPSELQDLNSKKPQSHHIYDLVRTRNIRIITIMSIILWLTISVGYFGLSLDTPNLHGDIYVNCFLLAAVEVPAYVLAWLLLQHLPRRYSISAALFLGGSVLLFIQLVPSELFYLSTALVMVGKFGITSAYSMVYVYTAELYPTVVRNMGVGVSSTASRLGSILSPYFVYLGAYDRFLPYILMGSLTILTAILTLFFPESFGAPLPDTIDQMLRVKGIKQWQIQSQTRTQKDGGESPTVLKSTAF
Described as §2. The following applies: human.

Data set [5] concerns the target T3, Organic cation/carnitine transporter 2. The data set can be described thus: TP_TRANSPORTER: inhibition of Carnitine uptake (Carnitine: 0.02 uM, Ampicillin: 2500 uM) in OCTN2-expressing HeLa cells.
Data set [6] has the same target. The data set can be described thus: (§3) TP_TRANSPORTER: inhibition of Carnitine uptake (Carnitine: 0.02 uM, Cefadroxil: 2500 uM) in OCTN2-expressing HeLa cells. The essentials: (§4)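 HeLa cells expressed human or rat OCTN2 cDNA by vaccinia virus/T7 system. [3H]carnitine (20 nM) uptake for 30 min at room temperature in Na+-containing Hepes/Tris buffer, pH 7.5, with β-lactam at 2.5 mM. Lysate radioactivity counted. Endogenous activity from vector-only cells subtracted. Four measurements from two transfections.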

The target of data set [7] is T4, Organic cation/carnitine transporter 2. The data set is described as §3. The following applies: human. In outline:
as §4

Data set [8] concerns the target T5, OCTN2 (organic cation/carnitine transporter 2) (Rattus norvegicus, UniProt O70594).
T5 sequence (O70594 whole entry): T4 sequence (O70594 whole entry)
The data set can be described thus: (§5) TP_TRANSPORTER: inhibition of Carnitine uptake (Carnitine: 0.02 uM, Cefluprenam: 2500 uM) in OCTN2-expressing HeLa cells. The arrangement: scale not given: the % may be the effect or the level left. Particulars: human, probe carnitine (0.02 uM), read-out: Activity. In outline:
as §4

Data set [9] deals with T6, OCTN2 (organic cation/carnitine transporter 2) (Homo sapiens, UniProt O76082).
T6 sequence (O76082 whole entry): T3 sequence (O76082 whole entry)
The description is as §5. The arrangement: scale not given: the % may be the effect or the level left. Particulars: probe carnitine (0.02 uM), read-out: Activity. In outline:
as §4

Data set [10] addresses T2, Solute carrier family 15 member 1 (Homo sapiens). The data set can be described thus: TP_TRANSPORTER: inhibition of Gly-Sar uptake (Gly-Sar: 50 uM, Cefluprenam: 2500uM) in PEPT1-expressing HeLa cells. In outline:
(§6)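 HeLa cells expressing human PEPT1 cDNA. [14C]glycylsarcosine (50 μM) uptake for 5 min in Mes/Tris buffer, pH 6.0, giving an H+ gradient, with test compound at 2.5 mM. Vector-transfected uptake subtracted. Percent of control, n=3, mean ± S.E.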

Data set [11] deals with T1, Solute carrier family 15 member 2 (Rattus norvegicus). The data set can be described thus: TP_TRANSPORTER: inhibition of Gly-Sar uptake (Gly-Sar: 25 uM, Cefluprenam: 2500uM) in PEPT2-expressing HeLa cells. In outline:
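HeLa cells expressing rat PEPT2 cDNA. [14C]glycylsarcosine (25 μM) uptake for 5 min under an inward H+ gradient in Mes/Tris buffer, pH 6.0, with test compound at 2.5 mM. Vector-cell uptake subtracted. Results as percent of control, three independent measurements, mean ± S.E.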

In data set [12] the target is T2, Solute carrier family 15 member 1 (Homo sapiens). The data set can be described thus: TP_TRANSPORTER: inhibition of Gly-Sar uptake (Gly-Sar: 50 uM, CER: 2500uM) in PEPT1-expressing HeLa cells. In outline: as §6
Data set [13] addresses T3, Organic cation/carnitine transporter 2. The data set can be described thus: TP_TRANSPORTER: uptake in OCTN2-expressing HeLa cells. In outline: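 hOCTN2 or vector-transfected HeLa cells incubated with 1 mM cephaloridine for 1 h at 37 °C in NaCl or N-methyl-D-glucamine chloride (Na+-free) medium. Cells lysed in water and lysate centrifuged. Supernatant cephaloridine quantified by C18 HPLC with UV at 254 nm against a standard curve, expressed per 10^6 cells.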

For data set [14] the target is unchanged. As to the kind of experiment: TP_TRANSPORTER: inhibition of Carnitine uptake (Carnitine: 0.02 uM, Cephradine: 2500 uM) in OCTN2-expressing HeLa cells.

For the compound `CC(C)(O/N=C(\C(=O)N[C@@H]1C(=O)N2C(C(=O)[O-])=C(C[n+]3ccccc3)CS[C@H]12)c1csc(N)n1)C(=O)O` [CEFTAZIDIME], the Activity entry in [1], in data set [2], in data set [3] and in [4] was “is not an inhibitor [-]” throughout.

For the compound `CC1(C)S[C@@H]2[C@H](NC(=O)[C@H](N)c3ccccc3)C(=O)N2[C@H]1C(=O)O` [AMPICILLIN], in data set [5], the Activity result was “is not an inhibitor [-]”.

Turning to `CC1=C(C(=O)O)N2C(=O)[C@@H](NC(=O)[C@H](N)c3ccc(O)cc3)[C@H]2SC1` [CEFADROXIL], the Activity entry in data set [6] and in data set [7] was “is not an inhibitor [-]” in each case.

As to `CC[N+](C)(C/C=C/C1=C(C(=O)[O-])N2C(=O)[C@@H](NC(=O)/C(=N\OCF)c3nsc(N)n3)[C@H]2SC1)CC(N)=O` (some centres undefined) [CEFLUPRENAM], the activity at 2500 µM was found to be 76% in data set [8] and 74% in data set [9]. The Activity entry in data set [10] and in data set [11] was “is not an inhibitor [-]” in each case.

In the case of `O=C(Cc1cccs1)N[C@@H]1C(=O)N2C(C(=O)[O-])=C(C[n+]3ccccc3)CS[C@H]12` [CEPHALORIDINE], the Activity result in [12] is “is not an inhibitor [-]”; in data set [13], “substrate [+]”.

Take `CC1=C(C(=O)O)N2C(=O)[C@@H](NC(=O)[C@H](N)C3=CCC=CC3)[C@H]2SC1` [CEPHRADINE]: in data set [14], the Activity result was “is not an inhibitor [-]”.
